From ChEMBL document CHEMBL1154157, “Synthesis, structure and structure-activity relationship analysis of 3-tert-butoxycarbonyl-2-arylthiazolidine-4-carboxylic acid derivatives as potential antibacterial agents” (Eur J Med Chem, 2009)
≈ marks a conversion by molar mass, not a printed value.

Assays:
Assay type in all cases: functional, organism-based
Pseudomonas aeruginosa = experiment: Antibacterial activity against Pseudomonas aeruginosa ATCC 13525 after 24 hrs by MTT method; conditions: ATCC 13525, 24 h
Outline: (§1)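 Broth assay in Mueller-Hinton liquid medium. Compounds dissolved in DMSO (stock 50 μg/mL) and serially diluted into the medium. Inoculum approx. 10^5 cfu/mL, incubated 37 °C for 24 h. Afterwards MTT (2 mg/mL in 0.01 mol/L PBS, pH 7.4) added, 4-5 h at room temperature. Dye extracted with isopropanol containing 5% 1 mol/L HCl for 12 h, OD read at 570 nm. IC50 derived colorimetrically.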

Bacillus subtilis = experiment: Antibacterial activity against Bacillus subtilis ATCC 6633 after 24 hrs by MTT method; conditions: ATCC 6633, 24 h; outline: as §1
Escherichia coli = experiment: Antibacterial activity against Escherichia coli ATCC 35218 after 24 hrs by MTT method; conditions: ATCC 35218, 24 h; outline: as §1
Staphylococcus aureus = experiment: Antibacterial activity against Staphylococcus aureus ATCC 6538 after 24 hrs by MTT method; conditions: ATCC 6538, 24 h; outline: as §1

## O=C(O)[C@@H]1CSC(c2ccccc2)N1 (mixture of isomers)
Pseudomonas aeruginosa
  IC50: > 50 µg/mL
Bacillus subtilis
  IC50: 3.12 µg/mL
Escherichia coli
  IC50: 25 µg/mL
Staphylococcus aureus
  IC50: 12.5 µg/mL

## O=C(O)[C@@H]1CSC(c2cc(Cl)ccc2O)N1 (mixture of isomers)
Pseudomonas aeruginosa
  IC50: 3.12 µg/mL
Bacillus subtilis
  IC50: 12.5 µg/mL
Escherichia coli
  IC50: 12.5 µg/mL
Staphylococcus aureus
  IC50: 6.25 µg/mL

## CC(C)(C)OC(=O)N1C(c2cc(Cl)ccc2O)SC[C@H]1C(=O)O (mixture of isomers)
Pseudomonas aeruginosa
  IC50: 0.39 µg/mL
Bacillus subtilis
  IC50: 1.56 µg/mL
Escherichia coli
  IC50: 1.56 µg/mL
Staphylococcus aureus
  IC50: 1.56 µg/mL

## CC(C)(C)OC(=O)N1C(c2ccc(O)cc2)SC[C@H]1C(=O)O (mixture of isomers)
Pseudomonas aeruginosa
  IC50: 0.39 µg/mL
Bacillus subtilis
  IC50: 0.39 µg/mL
Escherichia coli
  IC50: 0.78 µg/mL
Staphylococcus aureus
  IC50: 3.12 µg/mL

## CC(C)(C)OC(=O)N1C(c2cc(Br)ccc2O)SC[C@H]1C(=O)O (mixture of isomers)
Pseudomonas aeruginosa
  IC50: 0.78 µg/mL
Bacillus subtilis
  IC50: 1.56 µg/mL
Escherichia coli
  IC50: 1.56 µg/mL
Staphylococcus aureus
  IC50: 1.56 µg/mL

## CC(C)(C)OC(=O)N1C(c2cc(C(C)(C)C)c(O)c(C(C)(C)C)c2)SC[C@H]1C(=O)O (mixture of isomers)
Pseudomonas aeruginosa
  IC50: 0.39 µg/mL
Bacillus subtilis
  IC50: 0.39 µg/mL
Escherichia coli
  IC50: 0.69 µg/mL
Staphylococcus aureus
  IC50: 1.56 µg/mL

## O=C(O)[C@@H]1CSC(c2cc(Br)ccc2O)N1 (mixture of isomers)
Pseudomonas aeruginosa
  IC50: 6.25 µg/mL
Bacillus subtilis
  IC50: 12.5 µg/mL
Escherichia coli
  IC50: 25 µg/mL
Staphylococcus aureus
  IC50: 12.5 µg/mL

## COc1ccc(C2SC[C@@H](C(=O)O)N2C(=O)OC(C)(C)C)cc1 (mixture of isomers)
Pseudomonas aeruginosa
  IC50: 0.39 µg/mL
Bacillus subtilis
  IC50: 3.12 µg/mL
Escherichia coli
  IC50: 0.78 µg/mL
Staphylococcus aureus
  IC50: 1.56 µg/mL

## O=C(O)[C@@H]1CSC(c2cc(F)ccc2O)N1 (mixture of isomers)
Pseudomonas aeruginosa
  IC50: 1.56 µg/mL
Bacillus subtilis
  IC50: 3.12 µg/mL
Escherichia coli
  IC50: 12.5 µg/mL
Staphylococcus aureus
  IC50: 6.25 µg/mL

## CC(C)(C)OC(=O)N1C(c2ccc(Br)cc2)SC[C@H]1C(=O)O (mixture of isomers)
Pseudomonas aeruginosa
  IC50: 0.39 µg/mL
Bacillus subtilis
  IC50: 3.12 µg/mL
Escherichia coli
  IC50: 0.39 µg/mL
Staphylococcus aureus
  IC50: 3.12 µg/mL

## CC(C)(C)OC(=O)N1C(c2cc(F)ccc2O)SC[C@H]1C(=O)O (mixture of isomers)
Pseudomonas aeruginosa
  IC50: 0.195 µg/mL
Bacillus subtilis
  IC50: 0.39 µg/mL
Escherichia coli
  IC50: 0.78 µg/mL
Staphylococcus aureus
  IC50: 0.39 µg/mL

## CC(C)(C)c1cc(C2N[C@H](C(=O)O)CS2)cc(C(C)(C)C)c1O (mixture of isomers)
Pseudomonas aeruginosa
  IC50: 25 µg/mL
Bacillus subtilis
  IC50: 25 µg/mL
Escherichia coli
  IC50: 25 µg/mL
Staphylococcus aureus
  IC50: 12.5 µg/mL

## CC(C)(C)OC(=O)N1C(c2ccccc2)SC[C@H]1C(=O)O (mixture of isomers)
Pseudomonas aeruginosa
  IC50: 0.78 µg/mL
Bacillus subtilis
  IC50: 3.12 µg/mL
Escherichia coli
  IC50: 0.39 µg/mL
Staphylococcus aureus
  IC50: 0.78 µg/mL

## COc1ccc(C2N[C@H](C(=O)O)CS2)cc1 (mixture of isomers)
Pseudomonas aeruginosa
  IC50: > 50 µg/mL
Bacillus subtilis
  IC50: 12.5 µg/mL
Escherichia coli
  IC50: > 50 µg/mL
Staphylococcus aureus
  IC50: 25 µg/mL

## CC(C)(C)OC(=O)N1C(c2cc(Br)cc(Br)c2O)SC[C@H]1C(=O)O (mixture of isomers)
Pseudomonas aeruginosa
  IC50: 0.39 µg/mL
Bacillus subtilis
  IC50: 3.12 µg/mL
Escherichia coli
  IC50: 0.78 µg/mL
Staphylococcus aureus
  IC50: 1.56 µg/mL

## O=C(O)[C@@H]1CSC(c2ccc(O)cc2)N1 (mixture of isomers)
Pseudomonas aeruginosa
  IC50: 25 µg/mL
Bacillus subtilis
  IC50: 25 µg/mL
Escherichia coli
  IC50: > 50 µg/mL
Staphylococcus aureus
  IC50: > 50 µg/mL

## O=C(O)[C@@H]1CSC(c2cc(Br)cc(Br)c2O)N1 (mixture of isomers)
Pseudomonas aeruginosa
  IC50: 25 µg/mL
Bacillus subtilis
  IC50: 12.5 µg/mL
Escherichia coli
  IC50: 12.5 µg/mL
Staphylococcus aureus
  IC50: > 50 µg/mL

## NC[C@H]1O[C@H](O[C@H]2[C@H](O)[C@@H](O[C@H]3O[C@H](CO)[C@@H](O)[C@H](N)[C@H]3O)[C@H](N)C[C@@H]2N)[C@H](N)[C@@H](O)[C@@H]1O [BEKANAMYCIN]
Pseudomonas aeruginosa
  IC50: 3.12 µg/mL (≈ 6.46 µM)
Bacillus subtilis
  IC50: 0.39 µg/mL (≈ 0.807 µM)
Escherichia coli
  IC50: 3.12 µg/mL (≈ 6.46 µM)
Staphylococcus aureus
  IC50: 1.56 µg/mL (≈ 3.23 µM)

## CC1(C)S[C@@H]2[C@H](NC(=O)Cc3ccccc3)C(=O)N2[C@H]1C(=O)O [PENICILLIN G]
Pseudomonas aeruginosa
  IC50: 6.25 µg/mL (≈ 18.7 µM)
Bacillus subtilis
  IC50: 1.56 µg/mL (≈ 4.67 µM)
Escherichia coli
  IC50: 6.25 µg/mL (≈ 18.7 µM)
Staphylococcus aureus
  IC50: 1.56 µg/mL (≈ 4.67 µM)
